The text below walks through data of ChEMBL document CHEMBL1772995, “Targeting the c-Kit Promoter G-quadruplexes with 6-Substituted Indenoisoquinolines” (ACS Med Chem Lett, 2010).

Counter-ions that a name gives are not always drawn. Activity calls are given as the source filed them. The rule behind the calls is not given here. Bounds are passed on as bounds.

The test system of one data set is HT-29. In words: cells. Type of data set: functional, cell-based. The note with it: Homo sapiens, HT-29, 96 h.
In data set [1] the test system is Nucleic Acid. The experiment in a line: Binding affinity to human c-KIT1 (5'-FAM-GGGAGGGCGCTGGGAGGAGGG-TAMRA-3') DNA assessed as concentration required to cause half maximal change in melting temperature by FRET-melting assay (reference value: 54.4 degC). Type of data set: nucleic-acid assay. The method in brief: (§1)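 Dual FAM/TAMRA-labelled oligonucleotides diluted in 60 mM potassium cacodylate, pH 7.4, annealed at 400 nM (94 °C for 10 min, cooled to room temperature at 0.1 °C/min), then mixed 1:1 with ligand solution to 200 nM DNA final. Melting read with excitation at 483 nm and emission at 533 nm, in triplicate. ΔTm taken across a range of ligand concentrations, with the ligand level giving half-maximal ΔTm also derived.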

In data set [2] the test system is Nucleic Acid. The experiment in a line: Binding affinity to human telomeric (5'-FAM-GGGTTAGGGTTAGGGTTAGGG-TAMRA-3') DNA assessed as concentration required to cause half maximal change in melting temperature by FRET-melting assay (reference value: 59.4 degC). Type of data set: nucleic-acid assay. An outline of the steps: as §1
The test system of data set [3] is Nucleic Acid. In words: Binding affinity to double stranded-DNA (50-FAM-TAT AGC TAT A-HEG-TAT AGC TAT A-TAMRA-30) assessed as concentration required to cause half maximal change in melting temperature by FRET-melting assay (reference value: 62.7 degC). Format: nucleic-acid assay. An outline of the steps: as §1
Data set [4] deals with Nucleic Acid. The experiment in a line: Binding affinity to human c-KIT1 (5'-FAM-GGGAGGGCGCTGGGAGGAGGG-TAMRA-3') DNA assessed as change in melting temperature at 1 uM by FRET-melting assay (reference value: 54.4 degC). Format: nucleic-acid assay. An outline of the steps:
as §1

The next data set in a line: cells. Format: functional, cell-based. The settings on record: Homo sapiens, GIST882, 96 h.
In data set [5] the test system is Nucleic Acid. The experiment in a line: Binding affinity to double stranded-DNA (50-FAM-TAT AGC TAT A-HEG-TAT AGC TAT A-TAMRA-30) assessed as change in melting temperature at 1 uM by FRET-melting assay (reference value: 62.7 degC). Format: nucleic-acid assay. The method in brief:
as §1

Data set [6] concerns Nucleic Acid. The experiment in a line: Binding affinity to human telomeric (5'-FAM-GGGTTAGGGTTAGGGTTAGGG-TAMRA-3') DNA assessed as change in melting temperature at 1 uM by FRET-melting assay (reference value: 59.4 degC). Format: nucleic-acid assay. The method in brief: as §1
Data set [7] concerns Nucleic Acid. In words: Binding affinity to human c-KIT2 (5'-FAM-GGGCGGGCGCGAGGGAGGGG-TAMRA-3') DNA assessed as concentration required to cause half maximal change in melting temperature by FRET-melting assay (reference value: 72.7 degC). Format: nucleic-acid assay. An outline of the steps: as §1
Data set [8] deals with Nucleic Acid. The experiment in a line: Binding affinity to human c-KIT2 (5'-FAM-GGGCGGGCGCGAGGGAGGGG-TAMRA-3') DNA assessed as change in melting temperature at 1 uM by FRET-melting assay (reference value: 72.7 degC). Format: nucleic-acid assay. The method in brief: as §1
The target of data set [9] is Mast/stem cell growth factor receptor Kit (Homo sapiens) (UniProt P10721). In words: Inhibition of c-Kit protein expression in human GIST882 cells after 24 hrs by immunoblotting. Type of data set: functional, cell-based. The method in brief:
(§2)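 GIST882 cells (1 × 10^6 per T25 flask) treated 24 h with 0.8, 4 or 20 μM ligand, or DMSO control. Lysed in RIPA buffer with protease and phosphatase inhibitors; 10–20 μg protein run on 8–16% SDS-PAGE, transferred to nitrocellulose and probed with anti-KIT. β-actin used as loading control; enhanced-luminescence detection.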

The target is the same in data set [10]. In words: Inhibition of c-Kit mRNA expression in human GIST882 cells at 20 uM after 24 hrs by […] RT-PCR analysis relative to control. Format: functional, cell-based. An outline of the steps: (§3)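 GIST882 cells grown in RPMI 1640 with 10% FBS. 1 × 10^6 cells seeded in T25 flasks and treated 24 h with 0.8, 4 or 20 μM ligand, or DMSO control. Total RNA extracted; cDNA made from 1 μg RNA with oligo dT (55 °C, 1 h). qPCR annealing at 64 °C, single amplicon checked by melt curve. KIT mRNA normalised to β-actin or YWHAZ and given as % of control. Two independent experiments, each in triplicate.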

The target is the same in data set [11]. The experiment in a line: Inhibition of c-Kit mRNA expression in human GIST882 cells after 24 hrs by […] RT-PCR analysis. Format: functional, cell-based. An outline of the steps: as §3
Data set [12] can be described thus: Toxicity in human GIST882 cells expressing c-Kit at 20 uM after 24 hrs. Type of data set: cell-based. The settings on record: gist882, 24 h.
Data set [13] concerns the target Mast/stem cell growth factor receptor Kit (Homo sapiens) (UniProt P10721). In words: Inhibition of c-Kit protein expression in human GIST882 cells at 20 uM after 24 hrs by immunoblotting. Type of data set: functional, cell-based. The method in brief: as §2
The target is the same in data set [14]. In words: Inhibition of c-Kit mRNA expression in human GIST882 cells at 4 uM after 24 hrs by […] RT-PCR analysis relative to control. Format: functional, cell-based. The method in brief:
as §3

Chain of Mast/stem cell growth factor receptor Kit (Homo sapiens) (P10721 whole entry): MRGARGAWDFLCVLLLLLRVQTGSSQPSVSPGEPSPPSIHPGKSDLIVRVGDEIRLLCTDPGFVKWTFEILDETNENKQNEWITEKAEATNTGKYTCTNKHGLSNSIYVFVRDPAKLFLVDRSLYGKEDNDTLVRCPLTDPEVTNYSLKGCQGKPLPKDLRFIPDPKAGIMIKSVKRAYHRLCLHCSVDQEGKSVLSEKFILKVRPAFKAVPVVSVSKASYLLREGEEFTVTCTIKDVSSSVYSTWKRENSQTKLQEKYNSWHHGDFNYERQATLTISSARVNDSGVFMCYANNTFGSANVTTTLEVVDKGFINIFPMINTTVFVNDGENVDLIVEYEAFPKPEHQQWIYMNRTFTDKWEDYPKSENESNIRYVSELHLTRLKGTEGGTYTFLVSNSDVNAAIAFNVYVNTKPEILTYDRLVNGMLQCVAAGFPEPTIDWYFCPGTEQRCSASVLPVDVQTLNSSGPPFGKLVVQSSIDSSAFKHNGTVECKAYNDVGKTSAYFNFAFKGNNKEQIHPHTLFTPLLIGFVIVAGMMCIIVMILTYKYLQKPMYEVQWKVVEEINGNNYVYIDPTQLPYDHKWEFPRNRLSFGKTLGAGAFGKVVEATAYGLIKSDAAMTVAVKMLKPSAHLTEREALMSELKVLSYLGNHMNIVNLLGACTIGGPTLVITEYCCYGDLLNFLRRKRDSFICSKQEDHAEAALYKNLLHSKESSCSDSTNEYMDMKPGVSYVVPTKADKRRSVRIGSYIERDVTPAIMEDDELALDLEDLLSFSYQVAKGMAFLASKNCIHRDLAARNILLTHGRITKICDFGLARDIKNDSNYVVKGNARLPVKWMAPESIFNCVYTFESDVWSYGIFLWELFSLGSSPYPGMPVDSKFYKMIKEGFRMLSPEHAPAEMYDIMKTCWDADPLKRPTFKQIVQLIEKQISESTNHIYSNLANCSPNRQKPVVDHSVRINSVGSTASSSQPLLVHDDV

Turning to `O=C1c2ccccc2-c2c1c1ccccc1c(=O)n2CCCn1ccnc1`, the concentration for half-maximal inhibition (IC50) in the data set with HT-29 was 2.2 µM; in the data set “cells”, 23 µM. Moreover, the Activity in the data set on Nucleic Acid [1] was over 10 µM; in the data set on Nucleic Acid [2], over 10 µM; in the data set on Nucleic Acid [3] it was over 10 µM; in the data set on Nucleic Acid [7] it was 0.62 µM. For the same compound, the deltaTm with Nucleic Acid [4] worked out at 11.7 K; in the data set on Nucleic Acid [5], 0 K; in the data set with Nucleic Acid [6], 6.3 K; with Nucleic Acid [8], 13.2 K.
As to `CN(C)CCCn1c2c(c3ccccc3c1=O)C(=O)c1ccccc1-2.Cl`, the inhibition entry in data set [9] is “Dose-dependent effect”; in data set [10], 89%; in data set [11], “Dose-dependent effect”; in [14], 67%. Moreover, the IC50 with HT-29 came to 0.3 µM; in “cells”, 4.1 µM. Also, the Activity was 0.95 µM with Nucleic Acid [1]; 1.6 µM in the data set with Nucleic Acid [2]; over 10 µM in the data set on Nucleic Acid [3]; “Toxic” in data set [12]; 0.69 µM in the data set with Nucleic Acid [7]. Besides, the deltaTm in the data set with Nucleic Acid [4] was 20.1 K; in the data set on Nucleic Acid [5], 3.9 K; in the data set with Nucleic Acid [6], 13 K; with Nucleic Acid [8], 13 K. For the same compound, the inhibition result in data set [13] was “Active”.
As to `CN1CCN(CCCn2c3c(c4ccccc4c2=O)C(=O)c2ccccc2-3)CC1`, the half-inhibitory concentration (IC50) in the data set on HT-29 was 0.7 µM; in “cells”, 13.9 µM. Further, the Activity in the data set with Nucleic Acid [1] is 0.59 µM; with Nucleic Acid [2], 0.98 µM; in the data set with Nucleic Acid [3], over 10 µM; in the data set with Nucleic Acid [7], 0.84 µM. Further, the deltaTm with Nucleic Acid [4] was found to be 25.9 K; with Nucleic Acid [5], 1.7 K; with Nucleic Acid [6] it was 17.6 K; in the data set on Nucleic Acid [8] it was 12.2 K.
With `O=C1c2ccccc2-c2c1c1ccccc1c(=O)n2CCCN1CCCC1`, the concentration for half-maximal inhibition (IC50) with HT-29 amounted to 0.4 µM; in “cells”, 5 µM. Besides, the Activity with Nucleic Acid [1] stood at 0.93 µM; in the data set on Nucleic Acid [2] it was 1.63 µM; with Nucleic Acid [3], 9 µM; in the data set on Nucleic Acid [7] it was 0.72 µM. The deltaTm in the data set with Nucleic Acid [4] was 23.7 K; in the data set on Nucleic Acid [5], 4 K; in the data set on Nucleic Acid [6] it was 14.4 K; in the data set on Nucleic Acid [8], 14.4 K.
Regarding `O=C1c2ccccc2-c2c1c1ccccc1c(=O)n2CCCN1CCOCC1`, the IC50 with HT-29 and in “cells” was over 50 µM each time. Besides, the Activity was 8.9 µM with Nucleic Acid [1], over 10 µM in the data set on Nucleic Acid [2], over 10 µM with Nucleic Acid [3] and 4.4 µM in the data set on Nucleic Acid [7]. Moreover, the deltaTm in the data set with Nucleic Acid [4] came out at 8.7 K; in the data set with Nucleic Acid [5], 0.6 K; with Nucleic Acid [6], 4.8 K; in the data set on Nucleic Acid [8], 3.9 K.
In the case of `Cc1ccc(NC(=O)c2ccc(CN3CCN(C)CC3)cc2)cc1Nc1nccc(-c2cccnc2)n1` [IMATINIB MESYLATE], the midpoint of inhibition in the data set “cells”, the IC50, lay at 1.7 µM.
